Experimental data reported in ChEMBL document CHEMBL1165899, “Synthesis and antitumor evaluation of novel cyclic arylsulfonylureas: ADME-T and pharmacophore prediction” (2010).

Assays:
Assay type in all cases: functional
NCI-H522 = experiment: Growth inhibition of human NCI-H522 cells at 10 uM after 48 hrs by sulforhodamine B assay relative to control; details: NCI-H522, 48 h, read-out: GI
UO-31 = experiment: Growth inhibition of human UO31 cells at 10 uM after 48 hrs by sulforhodamine B assay relative to control; details: UO-31, 48 h, read-out: GI
Summary of the method: (§1)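 NCI 60-cell-line single-dose screen at 10 µM. Cells were plated at 5000–40,000 cells/well according to doubling time, in medium with 2 mM L-glutamine, and held 24 h at 37 °C, 5% CO₂, 100% humidity before drug. Time-zero plates were TCA-fixed. Exposure was 48 h, then TCA fixation and sulforhodamine B staining for 10 min, acetic acid washes, 10 mM trizma solubilization and A515. % inhibition = 100 − % activity, where 100% is the DMSO-solvent control.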

UACC-257 = experiment: Growth inhibition of human UACC257 cells at 10 uM after 48 hrs by sulforhodamine B assay relative to control; details: UACC-257, 48 h, read-out: GI; summary of the method: as §1
[1] = Growth inhibition of human Hs 578T cells at 10 uM after 48 hrs by sulforhodamine B assay relative to control; details: read-out: GI
A498 = experiment: Growth inhibition of human A498 cells at 10 uM after 48 hrs by sulforhodamine B assay relative to control; details: A498, 48 h, read-out: GI
KM12 = experiment: Growth inhibition of human KM12 cells at 10 uM after 48 hrs by sulforhodamine B assay relative to control; details: KM12, 48 h, read-out: GI
CCRF-CEM = experiment: Growth inhibition of human CCRF-CEM cells at 10 uM after 48 hrs by sulforhodamine B assay relative to control; details: read-out: GI
SN12C = experiment: Growth inhibition of human SN12C cells at 10 uM after 48 hrs by sulforhodamine B assay relative to control; details: read-out: GI
T47D = experiment: Growth inhibition of human T47D cells at 10 uM after 48 hrs by sulforhodamine B assay relative to control; details: read-out: GI; summary of the method: as §1
OVCAR-3 = experiment: Growth inhibition of human OVCAR-3 cells at 10 uM after 48 hrs by sulforhodamine B assay relative to control; details: OVCAR-3, 48 h, read-out: GI
RXF 393 = experiment: Growth inhibition of human RXF393 cells at 10 uM after 48 hrs by sulforhodamine B assay relative to control; details: RXF 393, 48 h, read-out: GI
PC-3 = experiment: Growth inhibition of human PC3 cells at 10 uM after 48 hrs by sulforhodamine B assay relative to control; details: PC-3, 48 h, read-out: GI
MDA-MB-231 = experiment: Growth inhibition of human MDA-MB-231 cells at 10 uM after 48 hrs by sulforhodamine B assay relative to control; details: MDA-MB-231, 48 h, read-out: GI
EKVX = experiment: Growth inhibition of human EKVX cells at 10 uM after 48 hrs by sulforhodamine B assay relative to control; details: read-out: GI
OVCAR-5 = experiment: Growth inhibition of human OVCAR5 cells at 10 uM after 48 hrs by sulforhodamine B assay relative to control; details: OVCAR-5, 48 h, read-out: GI
NCI-H226 = experiment: Growth inhibition of human NCI-H226 cells at 10 uM after 48 hrs by sulforhodamine B assay relative to control; details: NCI-H226, 48 h, read-out: GI
M14 = experiment: Growth inhibition of human M14 cells at 10 uM after 48 hrs by sulforhodamine B assay relative to control; details: M14, 48 h, read-out: GI
SK-MEL-2 = experiment: Growth inhibition of human SK-MEL-2 cells at 10 uM after 48 hrs by sulforhodamine B assay relative to control; details: SK-MEL-2, 48 h, read-out: GI
K562 = experiment: Growth inhibition of human K562 cells at 10 uM after 48 hrs by sulforhodamine B assay relative to control; details: K562, 48 h, read-out: GI
MCF7 = experiment: Growth inhibition of human MCF7 cells at 10 uM after 48 hrs by sulforhodamine B assay relative to control; details: MCF7, 48 h, read-out: GI
A549 = experiment: Growth inhibition of human A549 cells at 10 uM after 48 hrs by sulforhodamine B assay relative to control; details: A549, 48 h, read-out: GI
SR = experiment: Growth inhibition of human SR cells at 10 uM after 48 hrs by sulforhodamine B assay relative to control; details: read-out: GI
NCI-H23 = experiment: Growth inhibition of human NCI-H23 cells at 10 uM after 48 hrs by sulforhodamine B assay relative to control; details: NCI-H23, 48 h, read-out: GI
SK-OV-3 = experiment: Growth inhibition of human SKOV3 cells at 10 uM after 48 hrs by sulforhodamine B assay relative to control; details: SK-OV-3, 48 h, read-out: GI
UACC-62 = experiment: Growth inhibition of human UACC62 cells at 10 uM after 48 hrs by sulforhodamine B assay relative to control; details: UACC-62, 48 h, read-out: GI; summary of the method: as §1
SNB-19 = experiment: Growth inhibition of human SNB19 cells at 10 uM after 48 hrs by sulforhodamine B assay relative to control; details: SNB-19, 48 h, read-out: GI

CN(C)c1ccc(/C=C2\NC(=O)N(S(=O)(=O)c3ccc(Cl)cc3)C2=O)cc1
inhibition of growth at 10 µM (NCI-H522): 9.78%
inhibition of growth at 10 µM (UO-31): 5.5%
inhibition of growth at 10 µM (UACC-257): -1.01%
inhibition of growth at 10 µM [1]: 14.1%
inhibition of growth at 10 µM (A498): -8.94%
inhibition of growth at 10 µM (KM12): -11.6%
inhibition of growth at 10 µM (CCRF-CEM): 2.95%
inhibition of growth at 10 µM (SN12C): 0.04%
inhibition of growth at 10 µM (T47D): -9.29%
inhibition of growth at 10 µM (OVCAR-3): -13.9%
inhibition of growth at 10 µM (RXF 393): 95.7%
inhibition of growth at 10 µM (PC-3): -6.65%
inhibition of growth at 10 µM (MDA-MB-231): -2.18%
inhibition of growth at 10 µM (EKVX): 14.7%
inhibition of growth at 10 µM (OVCAR-5): -4.44%
inhibition of growth at 10 µM (NCI-H226): -9.94%
inhibition of growth at 10 µM (M14): 200%
inhibition of growth at 10 µM (SK-MEL-2): 1.29%
inhibition of growth at 10 µM (K562): 8.89%
inhibition of growth at 10 µM (MCF7): -6.37%
inhibition of growth at 10 µM (A549): -8.84%
inhibition of growth at 10 µM (SR): 34.7%
inhibition of growth at 10 µM (NCI-H23): -1.8%
inhibition of growth at 10 µM (SK-OV-3): -8.45%
inhibition of growth at 10 µM (UACC-62): 3.93%
inhibition of growth at 10 µM (SNB-19): -6.78%
